pEC50: −log10 of the molar value. Active and inactive are the calls of the source. No cut-off for these calls is given here.
Assays:
[1] = system: Saccharomyces cerevisiae; assay: Antimicrobial activity against Saccharomyces cerevisiae IAM 1438T at 50 ug/disk; assay type: functional; conditions: read-out: IZ
[2] = system: Staphylococcus aureus; assay: Antimicrobial activity against Staphylococcus aureus IAM 12544T at 50 ug/disk; assay type: functional; conditions: read-out: IZ
[3] = system: Staphylococcus aureus; assay: Antimicrobial activity against Staphylococcus aureus IAM 12544T at 20 ug/disk; assay type: functional; conditions: read-out: IZ
[4] = system: Escherichia coli; assay: Antimicrobial activity against Escherichia coli IAM 12119T at 50 ug/disk; assay type: functional; conditions: read-out: IZ
[5] = Inhibition of colony formation in Chinese hamster V79 cells; assay type: functional, cell-based; conditions: Cricetulus griseus
Summary of the method: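 Compound added in DMSO at 0.01–10 μM, then 4 further days of incubation. Colonies counted; relative plating efficiency taken as colony number in sample dish over control dish; EC50 derived.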

[6] = system: Mucor hiemalis; assay: Antimicrobial activity against Mucor hiemalis IAM 6088 at 50 ug/disk; assay type: functional; conditions: for zone of inhibition at 50 µg/disc: read-out: IZ
[7] = system: Mucor hiemalis; assay: Antimicrobial activity against Mucor hiemalis IAM 6088 at 20 ug/disk; assay type: functional; conditions: read-out: IZ
[8] = system: Escherichia coli; assay: Antimicrobial activity against Escherichia coli IAM 12119T at 20 ug/disk; assay type: functional; conditions: read-out: IZ
[9] = system: Saccharomyces cerevisiae; assay: Antimicrobial activity against Saccharomyces cerevisiae IAM 1438T at 20 ug/disk; assay type: functional; conditions: read-out: IZ

Row | pEC50 [5] | Structure (SMILES) | zone of inhibition at 50 µg/disc [1] [mm] | zone of inhibition at 50 µg/disc [2] [mm] | zone of inhibition at 20 µg/disc [3] [mm] | zone of inhibition at 50 µg/disc [4] [mm] | zone of inhibition at 50 µg/disc [6] [mm] | zone of inhibition at 20 µg/disc [7] [mm] | zone of inhibition at 20 µg/disc [8] [mm] | Activity [6] | zone of inhibition at 20 µg/disc [9] [mm]
1 | 7.22 | COc1cc(CCN(C)C)c2sc3c(OC)c(OC)c(SC)c(CCN(C)C)c3ssc2c1O [LISSOCLIBADIN 5] | 6.2 | 15.8 | 9 | 11.6 |  |  |  |  | 
2 | 6.77 | COc1cc(CCN(C)C)c2c(c1O)SSc1c(CCN(C)C)cc(OC)c(O)c1SS2 [LISSOCLIBADIN 7] | 16.8 | 13.1 | 9.4 | 9.9 |  |  |  |  | 
3 | 6.72 | COc1c(OC)c2c(c(CCN(C)C)c1SC)SSS2 | 11.8 | 10.3 |  | 17.8 | 23 | 17.4 | 14.4 |  | 
4 | 7.10 | COc1c(SC)c(CCN(C)C)c2sc3c(OC)c(OC)c(SC)c(CCN(C)C)c3ssc2c1OC [LISSOCLIBADIN 2] |  |  |  |  | 13.8 |  |  |  | 
5 | 6.70 | COc1c(OC)c2c(c(CCN(C)C)c1SC)SSc1c(CCN(C)C)c(SC)c(OC)c(OC)c1Sc1c(OC)c(OC)c(SC)c(CCN(C)C)c1S2 [LISSOCLIBADIN 1] |  |  |  |  |  |  |  |  | 
6 | 7.22 | COc1cc(CCN(C)C)c2c(c1O)Sc1c(CCN(C)C)c(SC)c(OC)c(OC)c1S2 [LISSOCLIBADIN 6] | 7.8 | 13.8 | 10 | 10.8 |  |  |  |  | 
7 | 6.82 | COc1c(OC)c2c(c(CCN(C)C)c1SC)SSSSS2 | 15.2 | 14.2 |  | 17.1 | 26.2 | 19.6 | 13.1 |  | 10.5
8 | 6.47 | COc1c(OC)c2c(c(CCN(C)C)c1SC)Sc1c(OC)c(OC)c(SC)c(CCN(C)C)c1S2 [LISSOCLIBADIN 3] |  |  |  |  |  |  |  |  | 

Row | Structure (SMILES) | pEC50 [5] | zone of inhibition at 50 µg/disc [1] [mm] | zone of inhibition at 50 µg/disc [2] [mm] | zone of inhibition at 20 µg/disc [3] [mm] | zone of inhibition at 50 µg/disc [4] [mm] | zone of inhibition at 50 µg/disc [6] [mm] | zone of inhibition at 20 µg/disc [7] [mm] | zone of inhibition at 20 µg/disc [8] [mm] | Activity [6] | zone of inhibition at 20 µg/disc [9] [mm]
9 | COc1c(SC)c(CCN(C)C)c2sc3c(CCN(C)C)c(SC)c(OC)c(OC)c3ssc2c1OC [LISSOCLINOTOXIN F] | 6.55 |  |  |  |  | 18 | 10.5 |  |  | 
10 | COc1c(OC)c2c(c(CCN(C)C)c1SC)Sc1c(CCN(C)C)c(SC)c(OC)c(OC)c1S2 [LISSOCLINOTOXIN E] | 6.57 |  |  |  |  |  |  |  |  | 
11 | COc1cc(CCN(C)C)c2sc3c(O)c(OC)cc(CCN(C)C)c3ssc2c1O [LISSOCLIBADIN 4] | 6.15 |  | 13.1 | 10.8 | 15.7 |  |  |  | inactive | 

Source: ChEMBL document CHEMBL1142240, “Lissoclibadins 4-7, polysulfur aromatic alkaloids from the Indonesian ascidian Lissoclinum cf. badium” (J Nat Prod, 2007)
